The results in this text go back to ChEMBL document CHEMBL2203101, “Molecular hybridization of bioactives: synthesis and antitubercular evaluation of novel dibenzofuran embodied homoisoflavonoids via Baylis-Hillman reaction” (Bioorg Med Chem Lett, 2012).

Data set [1] can be described thus: Lipophilicity, log P of the compound. The class given is physicochemical. To be noted: octanol/water.
The subject of data set [2] is Mycobacterium tuberculosis. Nature of the data set: Antimycobacterial activity against Mycobacterium tuberculosis H37Rv ATCC 27294 after 28 days by agar dilution method. It is filed as functional. The conditions noted are these: H37Rv ATCC 27294, 672 h. Put shortly: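 Compounds and reference drugs were tenfold serially diluted into Middlebrook 7H11 agar with OADC supplement. The inoculum came from fresh 7H11/OADC slants, was adjusted to 1 mg/mL (wet weight) in 0.05% Tween 80 saline, and was diluted 10^-2 to give 10^7 cfu/mL. Bacterial suspension was spotted onto the drug-containing agar tubes, incubated at 37 C, and final readings were taken after 28 days.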

In brackets after ≈: the same amount, converted by molar mass.

Consider `Cc1ccc2c(c1)C(=O)/C(=C/c1ccc3oc4ccccc4c3c1)CO2`, for which the logP in data set [1] amounted to 4.17. In data set [2], this compound registered an MIC of 25 µg/mL (≈ 73.4 µM). On to `O=C1/C(=C/c2ccc3oc4ccccc4c3c2)COc2ccc3[nH]c4ccccc4c3c21`, for which the logP in data set [1] is 4.38. Also, in data set [2], the MIC turned out to be 25 µg/mL (≈ 60.2 µM). For `O=C1/C(=C/c2ccc3oc4ccccc4c3c2)COc2c1ccc1ccccc21`, in data set [1], the logP amounted to 4.68. In data set [2], the MIC amounted to 25 µg/mL (≈ 66.4 µM).

Turning to `O=C1/C(=C/c2ccc3oc4ccccc4c3c2)COc2ccccc21`, the logP in data set [1] is 3.69. 25 µg/mL (≈ 76.6 µM) was the least that counted as inhibitory in data set [2] (MIC). The corresponding values for `COc1ccc2c(c1)C(=O)/C(=C/c1ccc3oc4ccccc4c3c1)CO2` are 3.56 and 25 µg/mL (≈ 70.2 µM). Take `O=C1/C(=C/c2ccc3oc4ccccc4c3c2)COc2ccc(Br)cc21`: the logP in data set [1] was found to be 4.51. It took 12.5 µg/mL (≈ 30.8 µM) to inhibit growth in data set [2] (MIC). Consider `CC[C@@H](CO)NCCN[C@@H](CC)CO` [ETHAMBUTOL], for which 3.13 µg/mL (≈ 15.3 µM) was the least that counted as inhibitory in data set [2] (MIC). In the case of `CC(C)(C)c1ccc2c(c1)C(=O)/C(=C/c1ccc3oc4ccccc4c3c1)CO2`, the logP in data set [1] is 5.39. Also, in data set [2], the MIC is 25 µg/mL (≈ 65.4 µM). `O=C1/C(=C/c2ccc3oc4ccccc4c3c2)COc2ccc(F)cc21` displayed a logP in data set [1] of 3.84. In data set [2], this compound yielded an MIC of 12.5 µg/mL (≈ 36.3 µM). Regarding `O=C1/C(=C/c2ccc3oc4ccccc4c3c2)COc2ccc3ccccc3c21`, the logP in data set [1] was determined as 4.68. The same compound displayed an MIC in data set [2] of 25 µg/mL (≈ 66.4 µM). `NNC(=O)c1ccncc1` [ISONIAZID] registered an MIC in data set [2] of 0.1 µg/mL (≈ 0.729 µM). Consider `NC(=O)c1cnccn1` [PYRAZINAMIDE], for which the MIC in data set [2] came to 50 µg/mL (≈ 406 µM). The compound `COc1cccc2c1OC/C(=C\c1ccc3oc4ccccc4c3c1)C2=O` showed a logP in data set [1] of 3.56. Further, the MIC in data set [2] was determined as 25 µg/mL (≈ 70.2 µM). In data set [1], `O=C1/C(=C/c2ccc3oc4ccccc4c3c2)COc2ccc3oc4ccccc4c3c21` registered a logP of 4.35. In data set [2], this compound showed an MIC of 25 µg/mL (≈ 60 µM).

The term logP denotes a log measure of how a compound divides between an organic and an aqueous phase. Broadly, the MIC is the least concentration at which growth counts as inhibited. Lower therefore signals greater potency.
